Screening data as filed in PubChem BioAssay.
This is a sample that favours compounds with a hit; in the whole collection about 4.3% have one here.
SMARCA2 act – increases SMARCA2 function in MMTV reporter cells; MG213 cells, MMTV-luciferase reporter, dexamethasone, overnight; activation, % at 9.1 µM; 1% of 370,000 active; AID 652017; in the data active means activation above about 7.8%
SR-BI DiI inh – inhibitors of mouse SR-BI mediated HDL lipid uptake | Q61009 | ldlA[mSR-BI] CHO cells, DiI-HDL uptake fluorescence, 3 h | inhibition, % at 12.5 µM | 0.96% of 320,000 active | AID 488896;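 active means mean replicate inhibition of at least 70% and a set share of replicates each scoring 70 or more; inconclusive means meets just one of the two criteria; inactive means fails both criteria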
Yeast superoxide – caloric restriction mimetics inhibiting age-related superoxide in yeast | S. cerevisiae aged cells, superoxide DHE fluorescence; hits give low values | superoxide response (% of plate mean), % at 10 µM | AID 2690 | 0.18% of 330,000 active;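 active means superoxide response under a set limit, about three screen SD below normal, cut at about 65% in these data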;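 further: yeast aged for seven days with compound at 30 °C before DHE staining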
Lipid droplet – hepatic lipid droplet formation modulation | 0.4% of 240,000 active | inhibition, % at 6.5 µM | AML12 mouse hepatocytes, oleate lipid droplets, BODIPY imaging;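 active means lipid droplet intensity inhibited by at least 50%, with more than 500 cells counted; inconclusive means wells with under 300 cells, treated as cytotoxic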
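Test system: AML12 mouse liver cells; schedule: overnight exposure; technique: high-content imaging of BODIPY-stained droplets and DAPI nuclei; read-out: % inhibition of corrected integrated BODIPY droplet signal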
SR-BI uptake up – activators of SR-BI mediated HDL lipid uptake | activation, % at 12.5 µM | CHO ldlA[mSR-BI] cells, DiI-HDL uptake fluorescence, 3 h; 100 = double the neutral-control signal | 0.096% of 320,000 active | AID 504775;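 active means mean replicate activation of at least 60% and every replicate at or above 60%; inconclusive means mean or all-replicate condition met, but not both; inactive means mean below 60% and not all replicates reaching 60%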
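Test system: SR-BI-overexpressing, LDLR-lacking CHO cells; Medium: Ham's F12 with 0.5% BSA, HEPES 25 mM, pH 7.4; Schedule: 3 h, 37 °C; Technique: bottom-read fluorescence, 550/595 nm.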
AHR act – activates the human aryl hydrocarbon receptor | activation, % at 5 µM | P35869 | 2.5% of 320,000 active | AHR-responsive luciferase reporter cells, luminescence; in the data active means activation above about 47%
Target sequence (P35869 whole entry, looked up): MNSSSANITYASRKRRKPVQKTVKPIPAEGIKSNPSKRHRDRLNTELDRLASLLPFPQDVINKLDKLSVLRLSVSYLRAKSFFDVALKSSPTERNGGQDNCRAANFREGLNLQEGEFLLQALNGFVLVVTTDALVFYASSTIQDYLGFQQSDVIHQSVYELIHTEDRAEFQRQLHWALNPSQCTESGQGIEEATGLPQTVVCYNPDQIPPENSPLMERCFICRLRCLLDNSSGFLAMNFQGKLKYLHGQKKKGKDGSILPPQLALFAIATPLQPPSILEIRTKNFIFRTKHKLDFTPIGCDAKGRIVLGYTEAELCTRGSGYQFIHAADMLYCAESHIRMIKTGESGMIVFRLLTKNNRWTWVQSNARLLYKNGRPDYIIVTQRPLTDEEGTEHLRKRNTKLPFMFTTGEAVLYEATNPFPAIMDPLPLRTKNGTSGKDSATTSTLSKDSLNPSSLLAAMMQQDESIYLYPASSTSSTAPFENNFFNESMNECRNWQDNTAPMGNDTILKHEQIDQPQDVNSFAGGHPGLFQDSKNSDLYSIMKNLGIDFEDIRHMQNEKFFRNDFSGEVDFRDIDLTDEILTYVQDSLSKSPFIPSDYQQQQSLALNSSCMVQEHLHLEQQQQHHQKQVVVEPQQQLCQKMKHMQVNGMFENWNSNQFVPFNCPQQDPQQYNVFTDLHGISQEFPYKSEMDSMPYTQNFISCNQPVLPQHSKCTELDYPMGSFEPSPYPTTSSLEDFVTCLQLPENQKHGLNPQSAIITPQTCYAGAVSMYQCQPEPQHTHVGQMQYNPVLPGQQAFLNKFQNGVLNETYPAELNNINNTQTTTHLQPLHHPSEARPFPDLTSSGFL
Numbers stand for hits; - = inactive; ? = inconclusive; . = no result given.

SMILES | SMARCA2 act | SR-BI DiI inh | Yeast superoxide | Lipid droplet | SR-BI uptake up | AHR act
Cc1ccccc1S(=O)Cc1ccc(C(=O)NCCN2CCOCC2)o1 (configuration not stated) | - | - | - | - | - | -
CCOC(=O)Nc1cc(=O)c([N+](=O)[O-])c(N)[nH]1 | - | . | . | . | . | .
Cc1ccccc1/C=N\NC(=O)c1csnn1 | - | - | - | . | - | 51
C[C@@H]1CN(c2ccc(N3CCNC[C@@H]3C)cc2C#N)CCN1Cc1ccccc1 | - | . | . | . | . | .
CCOc1cc(NC(=S)NCC2CCCO2)c(OCC)cc1NC(=O)c1ccccc1C (configuration not stated) | - | - | - | . | - | -
N#Cc1cc2c(N)c(C(=O)Nc3ccccc3)sc2nc1N | . | . | - | - | . | 64
O=C(NCc1cccc2[nH]ccc12)C1CCC(=O)N(CCc2ccccc2)C1 (configuration not stated) | - | - | - | - | 120.0 | -
COC(=O)/C=C/C(=O)Nc1cccnc1 | - | . | - | . | . | -
CCCCN1CC(COCc2ccccc2)Oc2cccc(Oc3ccc(SC)c(C)c3)c2S1(=O)=O (configuration not stated) | - | . | . | . | . | .
CCn1nccc1C(=O)Nc1ccccc1OC | - | - | - | - | - | -
COc1cccc(N(C(=O)CCl)C(C(=O)NCCc2ccccc2)c2cccs2)c1 (configuration not stated) | - | - | - | - | - | -
COc1cc(Br)cc(/C=C/c2ccc3cccc(O)c3n2)c1O | - | 91.3 | - | - | - | -
CN1CCCCC(NC(=O)COCc2ccccc2)C1=O (configuration not stated) | - | . | . | . | . | .
O=C(Nc1ccc(Cl)cc1)/C(=C/c1cccc(O)c1)c1nc2ccccc2s1 | - | - | - | - | - | -
Clc1cccc(CSc2nnc(-c3c[nH]c4ccccc34)o2)c1 | - | - | - | - | - | 52
O=C(NCC1CCN(C(=O)C(=O)c2cc3ccccc3o2)CC1)c1ccc2c(c1)OCC2 | - | . | . | . | . | .
Cc1ccc(OCc2nc(-c3cccs3)no2)c([N+](=O)[O-])c1 | 7.9 | - | - | - | - | -
CCCOc1ccc(NC(=O)CC2Nc3ccccc3NC2=O)cc1 (configuration not stated) | - | - | - | - | - | -
COc1ccccc1N1CCN(C(=O)C2CC2)CC1 | - | . | - | . | . | -
O=C(Nc1cccc(F)c1)C1CCCN(c2cnccn2)C1 (configuration not stated) | - | - | - | - | - | 52
COc1ccc2sc(-c3ccc(SC)cc3)c(/C=C/c3ccc(OC)c(OC)c3)c2c1 | - | - | - | . | - | 49
CC(C)C(=O)COc1c2occc2cc2ccc(=O)oc12 | - | - | - | . | - | -
O=C(Nc1ccccc1N1CCN(c2ccccc2)CC1)c1ccccc1F | - | 75 | - | - | - | -
O=C1c2ccccc2/C(=C\c2ccc(Br)nc2)N1c1ccccc1 | - | . | . | . | . | .
CCOC(=O)C1=C(C)NC(=S)NC1c1ccc(OCC(=O)N2CCCCCC2)c(OC)c1 (configuration not stated) | - | ? | - | - | - | -
SMILES | SMARCA2 act | SR-BI DiI inh | Yeast superoxide | Lipid droplet | SR-BI uptake up | AHR act
CCCOc1ccccc1NC(=O)CC1Nc2ccccc2NC1=O (configuration not stated) | - | - | - | - | - | 49
Cn1c(COc2ccccc2Br)nc2ccccc21 | - | - | - | - | - | -
CNC(=O)COC(=O)c1ccc(NC(=O)CC#N)cc1 | - | - | - | - | - | -
CC(C)C[C@H](NC(=O)N1CCOCC1)C(=O)N1CCC[C@H]1C(=O)NCc1ccccc1 | - | . | . | . | . | .
Cc1cc(C(=O)NN=Cc2c(C)[nH]c3ccccc23)c(C)o1 | - | - | - | . | - | 57.2
C=CCNC1=C(Cl)C(=O)c2ccccc2C1=O | - | - | - | - | - | 52
O=C(CCn1nc(-c2ccc(Cl)cc2)ccc1=O)NCCCN1CCCCCC1 | - | 73 | - | - | - | -
CCOc1cc(NC(=S)NC)c(OCC)cc1NC(=O)c1ccc(OC)cc1 | - | 81.8 | - | - | - | -
CCOc1ccc(/C=C2\NCCc3cc(OCC)c(OCC)cc32)cc1OCC | - | . | . | . | . | .
CC(C)C(=O)Nc1nc2cc3c(cc2s1)OCCO3 | - | . | - | - | . | -
COc1ccccc1NC(=O)CSc1nc2n[nH]c(C)c2c(=N)n1-c1ccccc1Cl | - | - | - | - | - | 75.3
CCN(CC)CCn1c(=O)n(-c2ccc(Cl)cc2)c(=O)c2c3c(sc21)CN(C)CC3 | - | - | - | - | - | 90
CCOc1ccccc1NC(=O)c1c(Br)cnn1C | - | - | - | - | - | 59
COC(=O)[C@]1(CNC(C)=O)CC(=O)N(Cc2ccc(Cl)cc2)[C@@H]1c1ccc(OC)cc1 | - | . | . | . | . | .
Brc1ccc(-c2cn3c(n2)SCC3)cc1 | - | - | - | - | - | -
O=C1Nc2ccccc2S/C1=C\C(=O)N1CCCC1 | . | . | - | - | . | 64
Clc1cccc(-c2noc3ncnc(Nc4ccc5c(c4)OCO5)c23)c1 | - | - | - | - | - | 55
Cc1ccc([N+](=O)[O-])c(OCc2ncc(Cl)n2C)c1 | - | . | - | - | . | 55.5
CCC(O)c1cc2c(cc1NC(=O)c1ccc(C)cc1)OCCO2 (configuration not stated) | - | - | - | - | - | 63
c1ccc(Cc2cnc(N3CCN(Cc4cccc(-c5ccsc5)n4)CC3)nc2)cc1 | - | . | . | . | . | .
COc1cccc(/C=C/C(=O)OCC(=O)Nc2cccc(S(=O)(=O)N3CCOCC3)c2)c1OC | - | - | - | - | - | -
CC(=O)c1ccc(-c2c(C)cc3oc(=O)cc(-c4ccccc4)c3c2C)cc1 | - | - | - | . | - | .
Cc1cc(-c2n[nH]c(=S)n2-c2ccccc2)nn1C | 7.9 | - | - | - | - | -
COc1ccc(C(=O)Nc2cc(OC)cc(OC)c2)cc1 | - | - | - | . | - | 57
O=[N+]([O-])c1ccccc1OCc1nc(-c2cccs2)no1 | - | - | - | - | - | -
SMILES | SMARCA2 act | SR-BI DiI inh | Yeast superoxide | Lipid droplet | SR-BI uptake up | AHR act
COc1cccc(NC(=O)NC2CCCCN(Cc3ccccc3C)C2=O)c1 (configuration not stated) | - | . | . | . | . | .
CN1c2ccccc2C(O)=C(C(=S)Nc2ccccc2)S1(=O)=O | - | - | - | - | - | -
COc1ccc(C(=O)c2c3ccccc3[n+]([O-])n2CCC(N)=O)cc1 | - | - | - | . | - | -
Cc1cc(NC(=O)c2cc(-c3ccncc3)nc3c(C)cccc23)no1 | - | 70.9 | - | - | - | -
CC(C)CNc1cccc2c1S(=O)(=O)N(Cc1cccc(F)c1)[C@@H](C)[C@H](c1ccccc1)O2 | - | . | . | . | . | .
COc1ccc(NC(=O)N2CCN(c3nc4ccccc4n3C(C)C)CC2)cc1 | - | 81 | - | - | - | -
